Compound activity (PubChem)
This is a sample that favours compounds with a hit; in the whole collection about 29% have one here.
E coli WT exp = blocks growth of wild type E. coli BW25113. OD600 absorbance. growth inhibition, % at 100 µM. actives 0.15% (n = 98,000). AID 710;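 active = growth inhibition above about 50% at one test dose, limit read from the data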;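 note: growth measured after 20 h incubation at 37 °C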
CYP2C9 act = activators of human CYP2C9; P11712; recombinant CYP2C9, luciferin-H conversion, luminescence; active compounds read high; factor 1 = untreated enzyme, 0 = blocked; activation factor at 5 µM; actives 1.4% (n = 96,000); AID 1024;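 active = activation factor of 2 or more for CYP2C9 at a 5 µM dose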
Target sequence (P11712 whole entry, looked up): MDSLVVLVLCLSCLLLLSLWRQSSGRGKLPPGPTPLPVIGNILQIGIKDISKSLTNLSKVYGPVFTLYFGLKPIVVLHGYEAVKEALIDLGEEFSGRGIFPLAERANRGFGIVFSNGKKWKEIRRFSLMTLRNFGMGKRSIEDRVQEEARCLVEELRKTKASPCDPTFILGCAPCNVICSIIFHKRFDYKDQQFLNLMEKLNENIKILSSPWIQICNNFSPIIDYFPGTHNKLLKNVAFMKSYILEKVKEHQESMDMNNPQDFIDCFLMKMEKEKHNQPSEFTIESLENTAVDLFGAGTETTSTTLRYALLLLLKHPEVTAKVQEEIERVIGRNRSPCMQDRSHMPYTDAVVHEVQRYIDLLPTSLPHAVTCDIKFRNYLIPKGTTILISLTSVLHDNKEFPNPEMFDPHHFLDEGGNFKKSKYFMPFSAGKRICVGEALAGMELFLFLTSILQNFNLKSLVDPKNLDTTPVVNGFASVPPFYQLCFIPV
CYP2C19 inh = human CYP2C19 inhibition; P33261; CYP2C19 Supersomes, luciferin-H EGE luminescence, 30 min; inhibition, % at 5 µM; actives 21% (n = 96,000);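 active = CYP2C19 inhibition above a set limit at 5 µM in the primary screen, cut at about 50% in these data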
Ecoli tolC = E. coli tolC mutant growth inhibition; actives 2.2% (n = 65,000); E. coli BW25113 tolC mutant growth, OD615; growth inhibition, % at 10 µM (by protocol);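 active = growth inhibition at or above a cutoff equal to the mean over every tested compound plus 3 SD, cut at about 60% in these data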;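 note: growth measured after 20 h incubation at 37 °C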
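Assay system: tolC-deleted E. coli BW25113. Medium: kanamycin-containing LB broth (50 µg/mL). Dosing: 10 µM final, single dose. Timing: bacterial growth with compound for 20 h at 37 °C. Detection: A615 absorbance measurement. Read-out basis: growth inhibition in percent.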
CYP2C9 inhib = blocks human cytochrome P450 2C9; actives 20% (n = 96,000); AID 777; inhibition, % at 5 µM; CYP2C9 Supersomes, luciferin-H conversion, luminescence;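 active = blocking of liver enzyme CYP2C9 beyond about 50% at 5 µM, limit read from the data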
CYP2C19 activ = increases human CYP2C19 enzyme activity; recombinant CYP2C19, luciferin-H EGE luminescence; active compounds read high; 0 = fully inhibited enzyme, 1 = untreated enzyme; AID 1025; 96,000 tested, under 10 active; P33261; activation factor at 5 µM;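 active = activation factor of at least 2 at 5 µM in the primary screen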
A number is an active result; . = inactive; / = no result shown.

SMILES	E coli WT exp	CYP2C9 act	CYP2C19 inh	Ecoli tolC	CYP2C9 inhib	CYP2C19 activ
O=C(c1ccc(S(=O)(=O)N2CCOCC2)cc1)N1CCN(c2cccc(Cl)c2)CC1	.	.	.	.	.	.
CC(CCc1ccccc1)NC(=O)COC(=O)C1=COCCO1 (stereo not given)	.	.	56.4	.	50.2	.
COC(=O)c1sccc1NC(=O)c1cc2c(s1)CCCC2	.	.	.	61	61	.
CCOC(=O)c1c(C)oc2cc(Br)c(O)c(Br)c12	.	.	.	.	67	.
COc1ccc(S(=O)(=O)N(CCCN2CCCC2=O)Cc2cc3cc(C)c(C)cc3[nH]c2=O)cc1	.	.	.	.	68	.
Cc1cc(=O)[nH]c(SCCCOc2ccccc2Cl)n1	.	.	.	/	.	.
CCOC(=O)c1sc(=S)n(CC)c1N	.	.	84	.	72	.
CCCn1nc(NS(C)(=O)=O)c2cc3cccc(C)c3nc21	.	.	.	.	65	.
CN(C)CC(=O)Nc1nc(-c2ccccc2)cs1	.	.	.	/	.	.
O=C(C1CCCN(S(=O)(=O)c2ccccc2)C1)N1CCN(c2ncccn2)CC1 (stereo not given)	.	/	/	.	/	/
Cc1ccc(S(=O)(=O)N2CCCCC2C(=O)N2CCN(c3ccccc3F)CC2)cc1 (stereo not given)	.	2.2	.	/	.	.
O=C(CCCn1c(=S)[nH]c2cc3c(cc2c1=O)OCO3)N1CCN(C2CCCCC2)CC1	.	.	.	/	50	.
CCOc1ccc2nc(NC(=O)COC)sc2c1	.	.	.	.	.	.
CCN(CC)C(=O)C1CCN(Cc2ccc(Br)cc2)CC1	.	.	.	.	.	.
CNS(=O)(=O)c1cccc(C(=O)OC2CCCCC2=O)c1 (stereo not given)	.	.	.	.	.	.
Cc1ccc(OCCn2c(CCCO)nc3ccccc32)cc1	.	.	59	.	.	.
O=C(N/N=C/c1ccco1)/C(=C/c1cccc([N+](=O)[O-])c1)NC(=O)c1ccccc1	.	.	69	/	.	.
CC(C)(C)OC(=O)NC(CCNC=C1C(=O)OC(C)(C)OC1=O)C(=O)O (stereo not given)	.	.	.	.	.	.
Cc1cc(S(=O)(=O)NCC(=O)O)ccc1F	.	.	.	.	.	.
O=C(COc1cccc2ccccc12)NNC(=O)Nc1ccccc1	.	2	53	/	.	.
C=CCOc1ccc(C2C(C(=O)c3ccco3)=C(O)C(=O)N2Cc2cccnc2)cc1 (stereo not given)	.	.	.	.	.	.
C=CCn1c(NC(=O)CC)c(C(=O)OCC)sc1=S	.	.	52	/	.	.
CCc1ccccc1S(=O)(=O)Cc1ccc(C(=O)N2CCN(c3ccccc3OC)CC2)o1	.	.	91.3	.	95.8	.
CN(C)C(=O)N1CCC(C(=O)NCc2ccccc2)CC1	.	.	.	.	.	.
CCNc1nc(NCC)nc(Nn2cnnc2)n1	.	.	.	.	.	.
SMILES	E coli WT exp	CYP2C9 act	CYP2C19 inh	Ecoli tolC	CYP2C9 inhib	CYP2C19 activ
Cc1nc(C(F)(F)F)nc(Nc2ccc(Br)cc2)c1C#N	.	.	63.9	/	.	.
CSCC[C@H](NC(=O)OC(C)(C)C)C(=O)N/N=C/c1c(C)[nH]c(=O)[nH]c1=O	.	.	.	/	.	.
C#CCSc1nnc(-c2sc(-c3ccccc3)nc2C)n1C	.	.	87	/	.	.
Cc1ccc(NC(=O)CN2C(=O)S/C(=C\c3cccn3C)C2=O)cc1	.	.	.	/	75.7	.
COc1ccc(C(NC(=O)C(C)(C)C)NC(=O)C(C)(C)C)cc1	.	/	/	.	/	/
CCC1(C)Cc2ccccc2-c2nc(NCCO)[nH]c(=O)c21 (stereo not given)	.	.	56	/	69	.
O=C(CN1C(=O)C2C3C=CC(C3)C2C1=O)NCCc1ccccc1 (stereo not given)	.	.	.	.	.	.
O=C(Cn1c(=O)oc2cc(S(=O)(=O)N3CCOCC3)ccc21)N1CCc2ccccc2C1	.	.	.	.	.	.
O=C(Cn1cnc2ccccc2c1=O)Nc1ccc2c(c1)OCCO2	.	.	.	.	.	.
Cc1cc(-c2nn3c(C)nnc3s2)ccc1NC(=O)C(C)(C)C	/	/	/	.	/	/
Cc1ccc(CCN2CC(C(=O)NCCCN3CCN(C)CC3)CC2=O)cc1 (stereo not given)	.	.	.	.	.	.
COCCn1nnnc1C(c1cc(OC)ccc1OC)N1CCc2ccccc2C1 (stereo not given)	.	.	59	.	.	.
O=C(Nc1ccc(O)cc1)C1CC=CCC1 (stereo not given)	.	.	.	/	.	.
COc1ccc2c(c1)c(=O)oc1c(C)c(OCC(=O)N3CCc4ccccc4C3)ccc12	.	.	.	/	62	.
FC(F)(F)c1ccc(-n2ccnc2)nc1	.	.	51.6	.	.	.
Cc1ccc(C)c(NS(=O)(=O)c2cc(C(=O)NCCC3=CCCCC3)ccc2C)c1	.	.	.	/	.	.
CCOc1ccc(CN(C)CC(=O)c2c(N)n(Cc3ccccc3)c(=O)n(CC)c2=O)cc1OC	.	.	.	/	.	.
COc1cc(N=c2ssnc2Cl)cc(OC)c1OC	.	.	.	.	89	.
Clc1ccccc1CSc1nnc(-c2ccncc2)o1	.	.	95	/	90	.
CCOC(=O)COc1cc2c(C(=O)OCC)c(C)oc2cc1Br	.	.	.	.	.	.
O=C(C1CCCN(c2ncccn2)C1)N1CCc2ccccc21 (stereo not given)	.	.	84	.	72	.
N#CC1=C(S)N(c2ccccc2)C(c2cccs2)NC1=O (stereo not given)	.	.	.	/	.	.
O=C(NC1CCCCC1)C1CCCN1C(=O)NCc1ccccc1 (stereo not given)	.	.	.	.	.	.
COc1ccc(NC(=O)CC2CCCCC2)cc1OC	.	.	94	.	.	.
CC(=O)/C(=C/N(C)C)Sc1ccc(C)cc1	.	.	73	/	.	.
SMILES	E coli WT exp	CYP2C9 act	CYP2C19 inh	Ecoli tolC	CYP2C9 inhib	CYP2C19 activ
O=C(Nc1ccccc1F)N(CCCN1CCOCC1)Cc1cc2cc3c(cc2[nH]c1=O)OCCO3	.	.	90	.	52	.
COCCNC(=O)C(C)N(c1ccc(OC)cc1)S(C)(=O)=O (stereo not given)	.	.	.	/	.	.
CCc1nnc(NC(=O)CSc2nc3c(c(=O)n2CC)SC(C)C3)s1 (stereo not given)	.	.	.	.	.	.
COC(=O)Nc1ccc(NC(C)=O)cc1	.	.	.	.	.	.
Cc1ccc(CNS(=O)(=O)c2ccc3oc(C(=O)O)c(C)c3c2)cc1	.	.	.	.	67	.
CC(C)CCn1nc(C(=O)OC(C)C(=O)NC(N)=O)c2ccccc2c1=O (stereo not given)	.	.	.	.	67	.
O=C(CCn1c(=O)oc2ccccc21)Nc1ccc2c(c1)OCCO2	/	/	/	.	/	/
COc1ccc(C(=O)n2nc(C)cc2Nc2ccccc2)cc1	.	.	.	/	75.1	.
